Assay results published in ChEMBL document CHEMBL4823250, “Discovery of thalidomide-based PROTAC small molecules as the highly efficient SHP2 degraders” (Eur J Med Chem, 2021).
The source made the active and inactive calls. No cut-off for these calls is given here.

How the values were obtained:
MV4-11 [1] = assay: Induction of apoptosis in human MV4-11 cells assessed as late apoptotic cells at 600 nM measured after 48 hrs by Annexin V/FITC-PI staining based flowcytometry assay (reference value: 5.95%); assay type: functional
MV4-11 [2] = assay: Induction of apoptosis in human MV4-11 cells assessed as necrotic cells at 600 nM measured after 48 hrs by Annexin V/FITC-PI staining based flowcytometry assay (reference value: 0.07%); assay type: functional
MV4-11 [3] = assay: Induction of apoptosis in human MV4-11 cells assessed as necrotic cells at 200 nM measured after 48 hrs by Annexin V/FITC-PI staining based flowcytometry assay (reference value: 0.07%); assay type: functional
MV4-11 [4] = assay: Induction of apoptosis in human MV4-11 cells assessed as early apoptotic cells at 200 nM measured after 48 hrs by Annexin V/FITC-PI staining based flowcytometry assay (reference value: 2.99%); assay type: functional
MV4-11 [5] = assay: Induction of apoptosis in human MV4-11 cells assessed as viable cells at 70 nM measured after 48 hrs by Annexin V/FITC-PI staining based flowcytometry assay (reference value: 91%); assay type: functional
MV4-11 [6] = assay: Induction of apoptosis in human MV4-11 cells assessed as late apoptotic cells at 200 nM measured after 48 hrs by Annexin V/FITC-PI staining based flowcytometry assay (reference value: 5.95%); assay type: functional
MV4-11 [7] = assay: Antiproliferative activity against human MV4-11 cells assessed as inhibition of cell proliferation measured after 72 hrs by MTS assay; assay type: functional, cell-based; details: MV4-11, 72 h
In short: (§1)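 MV4;11 (ATCC, STR-authenticated) in IMDM with 10% FBS, penicillin/streptomycin, 37 °C, 5% CO2. Seeded at 1.0–4.0 × 10^4 cells/well, rested 2 h, then exposed to 0.01% DMSO or graded compound concentrations for 72 h. MTS/PMS added for 2–4 h. IC50 from sigmoidal variable-slope nonlinear regression; mean ± SEM of at least three separate assays, each in triplicate.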

MV4-11 [8] = assay: Induction of apoptosis in human MV4-11 cells assessed as necrotic cells at 70 nM measured after 48 hrs by Annexin V/FITC-PI staining based flowcytometry assay (reference value: 0.07%); assay type: functional
MV4-11 [9] = assay: Cytotoxicity against human MV4-11 cells assessed as cell viability measured after 72 hrs by MTS assay; assay type: functional, cell-based; details: MV4-11, 72 h; in short: as §1
MV4-11 [10] = assay: Cytotoxicity against CRBN knock out human MV4-11 cells assessed as cell viability measured after 72 hrs by MTS assay; assay type: cell-based; details: MV4-11, 72 h
In short: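 MV4;11 cells with CRBN knocked out, cultured in IMDM with 10% FBS, penicillin/streptomycin, 37 °C, 5% CO2. Seeded at 1.0–4.0 × 10^4 cells/well, rested 2 h, then given 0.01% DMSO or graded compound concentrations for 72 h. Viability by MTS/PMS over 2–4 h. IC50 from sigmoidal variable-slope fit; mean ± SEM of ≥3 assays in triplicate.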

MV4-11 [11] = assay: Induction of apoptosis in human MV4-11 cells assessed as late apoptotic cells at 70 nM measured after 48 hrs by Annexin V/FITC-PI staining based flowcytometry assay (reference value: 5.95%); assay type: functional
MV4-11 [12] = assay: Induction of apoptosis in human MV4-11 cells assessed as early apoptotic cells at 600 nM measured after 48 hrs by Annexin V/FITC-PI staining based flowcytometry assay (reference value: 2.99%); assay type: functional
MV4-11 [13] = assay: Induction of apoptosis in human MV4-11 cells assessed as viable cells at 200 nM measured after 48 hrs by Annexin V/FITC-PI staining based flowcytometry assay (reference value: 91%); assay type: functional
MV4-11 [14] = assay: Cell cycle arrest in human MV4-11 cells assessed as accumulation at G1 phase at 200 nM measured after 24 hrs by PI staining based flow cytometry assay; assay type: functional
In short: (§2)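 MV4-11 cells treated 24 h, then washed twice in cold PBS and fixed in ethanol overnight at 4 °C. Stained with propidium iodide plus RNase for 15 min at 37 °C. Cell-cycle distribution measured by flow cytometry.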

MV4-11 [15] = assay: Induction of apoptosis in human MV4-11 cells assessed as viable cells at 600 nM measured after 48 hrs by Annexin V/FITC-PI staining based flowcytometry assay (reference value: 91%); assay type: functional
MV4-11 [16] = assay: Induction of apoptosis in human MV4-11 cells assessed as early apoptotic cells at 70 nM measured after 48 hrs by Annexin V/FITC-PI staining based flowcytometry assay (reference value: 2.99%); assay type: functional
[17] = biological target: T1, Protein cereblon/Tyrosine-protein phosphatase non-receptor type 11 (Homo sapiens, UniProt Q06124+Q96SW2); assay: Protac activity at SHP2/CRBN in human MV4-11 cells assessed as SHP2 degradation at 8 nM measured after 12 hrs by Western blot analysis relative to control; assay type: cell-based
In short: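 MV4-11 cells (IMDM, 10% FBS, 37 °C, 5% CO2) plated at 1.0×10^6 cells/well and exposed 12 h to 8 or 200 nM. Lysis in RIPA with protease inhibitors, then SDS-PAGE, nitrocellulose transfer and anti-human SHP2 immunoblot. SHP2 signal normalized to GAPDH and percent degradation quantified by densitometry. Reported as the average of two independent measurements.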
Target sequence in this assay (Q96SW2 whole entry partner, one chain of several): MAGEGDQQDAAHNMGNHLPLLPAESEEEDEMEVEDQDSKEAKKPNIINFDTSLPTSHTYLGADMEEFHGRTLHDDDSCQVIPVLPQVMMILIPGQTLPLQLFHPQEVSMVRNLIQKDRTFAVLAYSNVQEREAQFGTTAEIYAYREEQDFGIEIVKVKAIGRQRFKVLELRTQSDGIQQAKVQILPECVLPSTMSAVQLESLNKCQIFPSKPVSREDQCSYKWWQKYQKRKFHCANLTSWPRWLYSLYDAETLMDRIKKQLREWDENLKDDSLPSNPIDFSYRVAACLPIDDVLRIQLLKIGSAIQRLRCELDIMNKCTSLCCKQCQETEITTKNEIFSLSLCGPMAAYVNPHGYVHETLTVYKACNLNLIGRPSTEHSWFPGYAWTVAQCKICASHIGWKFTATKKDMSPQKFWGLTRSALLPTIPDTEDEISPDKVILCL

[18] = biological target: T2, Tyrosine-protein phosphatase non-receptor type 11 (Homo sapiens, UniProt Q06124); assay: Inhibition of human SHP2 catalytic activity
T2 sequence (Q06124 whole entry): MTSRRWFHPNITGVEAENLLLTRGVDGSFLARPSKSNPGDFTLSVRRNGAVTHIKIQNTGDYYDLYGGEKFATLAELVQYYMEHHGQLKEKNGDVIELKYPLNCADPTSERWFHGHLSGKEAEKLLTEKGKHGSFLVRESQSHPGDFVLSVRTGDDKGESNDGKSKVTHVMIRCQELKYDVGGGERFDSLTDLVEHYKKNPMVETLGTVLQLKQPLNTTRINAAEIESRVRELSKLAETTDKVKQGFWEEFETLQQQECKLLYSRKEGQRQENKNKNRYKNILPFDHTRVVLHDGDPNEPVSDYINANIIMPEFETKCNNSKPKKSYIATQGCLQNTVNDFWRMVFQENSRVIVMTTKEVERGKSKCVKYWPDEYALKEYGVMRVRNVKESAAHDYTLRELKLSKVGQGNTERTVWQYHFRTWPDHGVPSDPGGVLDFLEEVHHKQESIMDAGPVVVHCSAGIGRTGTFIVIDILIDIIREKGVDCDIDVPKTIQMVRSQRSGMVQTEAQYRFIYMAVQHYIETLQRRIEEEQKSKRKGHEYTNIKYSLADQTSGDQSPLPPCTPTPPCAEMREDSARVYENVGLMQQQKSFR

[19] = biological target: T1, Protein cereblon/Tyrosine-protein phosphatase non-receptor type 11; assay: Protac activity at SHP2/CRBN in human MV4-11 cells assessed as induction of SHP2 degradation measured after 12 hrs by Western blot analysis; assay type: cell-based
In short: (§3)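 MV4-11 cells, 1.0×10^6 cells/well, treated 12 h across a concentration series. Lysed in RIPA plus protease inhibitors, separated by SDS-PAGE onto nitrocellulose and immunoblotted for SHP2 with GAPDH as loading control. Band intensities normalized to GAPDH; DC50 derived from the quantified SHP2 levels.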
Target sequence in this assay (Q96SW2 whole entry, one chain of several): as the sequence (Q96SW2 whole entry partner, one chain of several) above

MV4-11 [20] = assay: Cell cycle arrest in human MV4-11 cells assessed as accumulation at G1 phase measured after 24 hrs by PI staining based flow cytometry assay; assay type: functional; in short: as §2
[21] = biological target: T1, Protein cereblon/Tyrosine-protein phosphatase non-receptor type 11; assay: Protac activity at SHP2/CRBN in human MV4-11 cells assessed as SHP2 degradation at 100 nM measured after 6 hrs by Western blot analysis relative to control; assay type: cell-based
Target sequence in this assay (Q96SW2 whole entry partner, one chain of several): as the sequence (Q96SW2 whole entry partner, one chain of several) above

[22] = biological target: T1, Protein cereblon/Tyrosine-protein phosphatase non-receptor type 11; assay: Protac activity at SHP2/CRBN in human MV4-11 cells assessed as decrease in SHP2 protein level measured after 12 hrs by Western blot analysis; assay type: cell-based; details: dose 8-500 nM; in short: as §3
Target sequence in this assay (Q96SW2 whole entry partner, one chain of several): as the sequence (Q96SW2 whole entry partner, one chain of several) above

[23] = biological target: T1, Protein cereblon/Tyrosine-protein phosphatase non-receptor type 11; assay: Protac activity at SHP2/CRBN in human MV4-11 cells assessed as SHP2 degradation at 100 nM measured after 24 hrs by Western blot analysis relative to control; assay type: cell-based
Target sequence in this assay (Q96SW2 whole entry partner, one chain of several): as the sequence (Q96SW2 whole entry partner, one chain of several) above

[24] = biological target: T3, Tyrosine-protein phosphatase non-receptor type 11 (Homo sapiens) (UniProt Q06124); assay: Induction of SHP2 degradation in CRBN knock out human MV4-11 cells at 8 to 200 nM measured after 12 hrs by Western blot analysis; assay type: cell-based; details: dose 8-200 nM
T3 sequence (whole entry): T2 sequence (Q06124 whole entry)

[25] = Homo sapiens, MV4-11, read-out: Activity

## CC1(N)CCN(c2cnc(-c3cccc(Cl)c3Cl)c(N)n2)CC1
MV4-11 [1]
  Activity: 7.74%
MV4-11 [2]
  Activity: 0.098%
MV4-11 [3]
  Activity: 0.099%
MV4-11 [4]
  Activity: 4.68%
MV4-11 [5]
  Activity: 94%
MV4-11 [6]
  Activity: 6.43%
MV4-11 [7]
  IC50: 475 nM
MV4-11 [8]
  Activity: 0.078%
MV4-11 [9]
  IC50: 572 nM
MV4-11 [10]
  IC50: 803 nM
MV4-11 [11]
  Activity: 4.52%
MV4-11 [12]
  Activity: 5.08%
MV4-11 [13]
  Activity: 88.5%
MV4-11 [14]
  Activity: Active
MV4-11 [15]
  Activity: 86.5%
MV4-11 [16]
  Activity: 3.98%

## C[C@@H]1OCC2(CCN(c3cnc(Sc4cccc(NC(=O)CCC(=O)NCCOCCOCCNc5ccc6c(c5)C(=O)N(C5CCC(=O)NC5=O)C6=O)c4Cl)c(N)n3)CC2)[C@@H]1N (some centres undefined)
[17]
  Activity: < 5%

## C[C@@H]1OCC2(CCN(c3cnc(Sc4cccc(NC(=O)CCC(=O)NCCCCCCCCCNc5cccc6c5C(=O)N(C5CCC(=O)NC5=O)C6=O)c4Cl)c(N)n3)CC2)[C@@H]1N (some centres undefined)
[17]
  Activity: 23%

## C[C@@H]1OCC2(CCN(c3cnc(Sc4cccc(NC(=O)CCC(=O)NCCCCCCCCCCCCNc5cccc6c5C(=O)N(C5CCC(=O)NC5=O)C6=O)c4Cl)c(N)n3)CC2)[C@@H]1N (some centres undefined)
[17]
  Activity: 18%

## C[C@@H]1OCC2(CCN(c3cnc(Sc4cccc(NC(=O)CCC(=O)NCCCCCCCCCCCNc5cccc6c5C(=O)N(C5CCC(=O)NC5=O)C6=O)c4Cl)c(N)n3)CC2)[C@@H]1N (some centres undefined)
[17]
  Activity: 26%

## C[C@@H]1OCC2(CCN(c3cnc(Sc4cccc(NC(=O)CCC(=O)NCCCCCCCCCCNc5cccc6c5C(=O)N(C5CCC(=O)NC5=O)C6=O)c4Cl)c(N)n3)CC2)[C@@H]1N (some centres undefined)
[17]
  Activity: 0%

## C[C@@H]1OCC2(CCN(c3cnc(Sc4cccc(NC(=O)CCC(=O)NCCOCCOCCOCCNc5cccc6c5C(=O)N(C5CCC(=O)NC5=O)C6=O)c4Cl)c(N)n3)CC2)[C@@H]1N (some centres undefined)
[17]
  Activity: 28%

## C[C@@H]1OCC2(CCN(c3cnc(Sc4cccc(NC(=O)CCC(=O)NCCOCCOCCOCCNc5ccc6c(c5)C(=O)N(C5CCC(=O)NC5=O)C6=O)c4Cl)c(N)n3)CC2)[C@@H]1N (some centres undefined)
[17]
  Activity: < 5%

## C[C@@H]1OCC2(CCN(c3cnc(Sc4cccc(N)c4Cl)c(N)n3)CC2)[C@@H]1N
MV4-11 [7]
  IC50: 60 nM
[18]
  IC50: 17 nM

## C[C@@H]1OCC2(CCN(c3cnc(Sc4cccc(NC(=O)CCC(=O)NCCCCCCCCCCCCCNc5cccc6c5C(=O)N(C5CCC(=O)NC5=O)C6=O)c4Cl)c(N)n3)CC2)[C@@H]1N (some centres undefined)
[17]
  Activity: 8%

## C[C@@H]1OCC2(CCN(c3cnc(Sc4cccc(NC(=O)CCC(=O)NCCCOCCOCCOCCCNc5cccc6c5C(=O)N(C5CCC(=O)NC5=O)C6=O)c4Cl)c(N)n3)CC2)[C@@H]1N (some centres undefined)
MV4-11 [1]
  Activity: 14.3%
MV4-11 [2]
  Activity: 0.907%
[19]
  DC50: 6.02 nM
MV4-11 [3]
  Activity: 0.39%
MV4-11 [4]
  Activity: 7.23%
MV4-11 [5]; [25]
  viability at 0.07 µM: 87.5%
MV4-11 [6]
  Activity: 11.3%
MV4-11 [20]
  Activity: Dose-Dependent Effect
MV4-11 [7]
  IC50: 207 nM
MV4-11 [8]
  Activity: 0.175%
MV4-11 [9]
  IC50: 207 nM
MV4-11 [10]
  IC50: 2630 nM
MV4-11 [11]
  Activity: 8.01%
MV4-11 [12]
  Activity: 7.88%
[21]
  Activity: > 50%
[22]
  Activity: Dose-Dependent Effect
MV4-11 [13]; [25]
  viability at 0.2 µM: 81%
[18]
  IC50: 202 nM
[23]
  Activity: > 90%
[24]
  Activity: inactive
MV4-11 [15]; [25]
  viability at 0.6 µM: 76.9%
MV4-11 [16]
  Activity: 4.76%
[17]
  Activity: 46%

## C[C@@H]1OCC2(CCN(c3cnc(Sc4cccc(NC(=O)CCC(=O)NCCOCCNc5ccc6c(c5)C(=O)N(C5CCC(=O)NC5=O)C6=O)c4Cl)c(N)n3)CC2)[C@@H]1N (some centres undefined)
[17]
  Activity: < 5%

## C[C@@H]1OCC2(CCN(c3cnc(Sc4cccc(NC(=O)CCC(=O)NCCOCCNc5cccc6c5C(=O)N(C5CCC(=O)NC5=O)C6=O)c4Cl)c(N)n3)CC2)[C@@H]1N (some centres undefined)
[17]
  Activity: 6%

## C[C@@H]1OCC2(CCN(c3cnc(Sc4cccc(NC(=O)CCC(=O)NCCCOCCOCCOCCCNc5ccc6c(c5)C(=O)N(C5CCC(=O)NC5=O)C6=O)c4Cl)c(N)n3)CC2)[C@@H]1N (some centres undefined)
[17]
  Activity: 42%

## C[C@@H]1OCC2(CCN(c3cnc(Sc4cccc(NC(=O)CCC(=O)NCCOCCOCCNc5cccc6c5C(=O)N(C5CCC(=O)NC5=O)C6=O)c4Cl)c(N)n3)CC2)[C@@H]1N (some centres undefined)
[17]
  Activity: 25%

## C[C@@H]1OCC2(CCN(c3cnc(Sc4cccc(NC(=O)CCC(=O)NCCCCCCCCNc5cccc6c5C(=O)N(C5CCC(=O)NC5=O)C6=O)c4Cl)c(N)n3)CC2)[C@@H]1N (some centres undefined)
[17]
  Activity: 22%
